PMC7325368 (Journal of Clinical Oncology, 2020)
Where “and” joins values, the source holds several entries; their conditions need not be identical. Identical values can stand only once. Like-named read-outs stand apart in the source and are kept apart here.

Columns and labels:
B-RAF–mutated melanoma = settings: patients with B-RAF–mutated melanoma ref 12, 33; cited from earlier work
[1] = Plasma pharmacokinetics in patients; assay type: in vivo; settings: human
How it was run: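 Oral test compound given as a single dose on cycle 1, day 1, then a 2-day treatment-free period for single-dose PK sampling, then once daily on days 4–24 and continuously in 21-day cycles. Doses were 10–60 mg. Plasma was sampled at prespecified time points on cycle 1, day 1 and cycle 2, day 1. Accumulation ratios for Cmax, AUC0-9 and AUC0-24 were taken as cycle 2/cycle 1.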

[2] = test system: K-RAS/N-RAS–mutated solid tumors; assay: Antitumor activity; assay type: in vivo, human
[3] = test system: B-RAF– or K-RAS/N-RAS–mutated solid tumors; assay type: in vivo, human
How it was run: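 Oral test compound once daily: escalation cohorts at 5–60 mg; expansion at 30 mg/d in 21-day cycles in patients with B-RAF or K-RAS/N-RAS mutations. Treatment continued until unacceptable toxicity or withdrawal, with treatment beyond progression allowed if clinically beneficial. Response and stable disease scored per RECIST v1.1, investigator-assessed in expansion. Time-to-event end points summarized by Kaplan-Meier estimators.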

VEGFR2 = settings: inhibition of VEGFR2 ref 15; cited from earlier work
[4] = test system: patients with advanced/metastatic solid tumors; assay: Safety and tolerability; assay type: in vivo, human
[5] = test system: EGFR, DDR1, DDR2, EPHA3, FLT3, VEGFR2, ABL1, RET, EPHGA7, EPHB2, MNK2, and ZAK; settings: EPHGA7, EPHB2, MNK2, ZAK ref 15; cited from earlier work
[6] = test system: B-RAF–mutated solid tumors; assay: Antitumor activity; assay type: in vivo, human
[7] = test system: tumor FDG uptake in patients with solid tumors; assay: FDG-PET-CT scans; assay type: in vivo, human
How it was run: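 Exploratory FDG uptake measured by FDG-PET-CT at screening and again on cycle 2, day 1 (± 3 days) in patients receiving the oral test compound once daily in 21-day cycles. Each patient's on-treatment uptake category was compared with the baseline scan.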

[8] = K-RAS^mut/N-RAS^mut patients (n = 66), both phases
[9] = Dose Expansion (n = 96), 30 mg/d
[10] = B-RAF^mut patients (n = 53), both phases
[11] = cycle 2, day 1, 34 patients (7 missing postbaseline results)
[12] = cycle 2, day 1 vs baseline, 1 patient

Compound: CC(C)(C)c1nc(-c2cccc(NS(=O)(=O)c3c(F)cccc3F)c2F)c(-c2ccnc(N)n2)s1 [dabrafenib]
- DCR (B-RAF–mutated melanoma): 91%
- ORR (B-RAF–mutated melanoma): 50%

Compound: O=C1CCc2c(Oc3ccc4c(c3)[C@@H]3[C@H](O4)[C@H]3c3nc4ccc(C(F)(F)F)cc4[nH]3)ccnc2N1 [lifirafenib]
- half-life ([1]; oral): 15 to 59 h
- Tmax ([1]; po): 3 h
- Patients with confirmed PR ([2]; K-RAS codon 12–mutated NSCLC, 30 mg/d): 1 n
- Patients with duration of treatment > 1 year ([2]; K-RAS mutations): 5 n
- Patients with confirmed responses ([2]; K-RAS mutations, entire study): 2 patients
- Responses ([2]; K-RAS/N-RAS–mutated colorectal cancer (n = 20)): No responses
- Best overall response (confirmed): CR [2, 8]: 0 No. (%)
- Best overall response (confirmed): NE/missing [2, 8]: 15 (22.7) No. (%)
- Best overall response (confirmed): PD [2, 8]: 16 (24.2) No. (%)
- Best overall response (confirmed): PR [2, 8]: 2 (3.0) No. (%)
- Best overall response (confirmed): SD [2, 8]: 33 (50.0) No. (%)
- Disease control rate (CR + PR + SD) [2, 8]: 35 (53.0) No. (%)
- Objective response rate (CR + PR) [2, 8]: 2 (3.0) No. (%)
- Patients with SD ([2]; K-RAS– or N-RAS–mutated CRC): Twelve
- Patients with SD ([2]; K-RAS–mutated NSCLC (codon 12 mutated and K-RAS G13D, n = 1 each)): 2 patients
- Patients with SD ([2]; K-RAS–mutated endometrial cancer (codon 12 mutated, n = 4; codon 2 mutated, n = 1)): 5 patients
- Patients with confirmed PR ([2]; K-RAS–mutated endometrial cancer, 20 mg/d): 1 n
- ORR ([2]; patients with K-RAS mutations, entire study): 3.4%
- Patients with SD ([2]; patients with K-RAS mutations, entire study, 32 patients): 54.2%
- Patients with confirmed clinical responses ([3]; dose escalation, n = 3, all had FDG-PET-CT responses): 8.6%
- Median DoR ([3]; dose escalation, 95% CI, 6.8 to 31.7 months): 31.7 months
- Median DoR ([3]; dose expansion, 95% CI, 1.9 months to not reached): 11.1 months
- Median duration of SD ([3]; dose expansion, 95% CI, 3.5 to 4.9 months): 4.1 months
- IC50 (VEGFR2): 0.108 µM
- Patients with dose interruptions/reductions as a result of drug toxicity ([4]; 40 mg/d, typically between days 13 and 28 of cycle 1): 70%
- TEAE Abdominal pain, upper, Any Grade ([4]; Dose Escalation (n = 35)): 4 (11.4) No. (%)
- TEAE Abdominal pain, upper, Grade ≥ 3 ([4]; Dose Escalation (n = 35)): 0 (0.0) No. (%)
- TEAE Gastroesophageal reflux disease, Any Grade ([4]; Dose Escalation (n = 35)): 6 (17.1) No. (%)
- TEAE Gastroesophageal reflux disease, Grade ≥ 3 ([4]; Dose Escalation (n = 35)): 0 (0.0) No. (%)
- TEAE Musculoskeletal chest pain, Any Grade ([4]; Dose Escalation (n = 35)): 6 (17.1) No. (%)
- TEAE Musculoskeletal chest pain, Grade ≥ 3 ([4]; Dose Escalation (n = 35)): 0 (0.0) No. (%)
- TEAE Palmoplantar erythrodysesthesia syndrome, Any Grade ([4]; Dose Escalation (n = 35)): 11 (31.4) No. (%)
- TEAE Palmoplantar erythrodysesthesia syndrome, Grade ≥ 3 ([4]; Dose Escalation (n = 35)): 2 (5.7) No. (%)
- TEAE Upper respiratory tract infection, Any Grade ([4]; Dose Escalation (n = 35)): 6 (17.1) No. (%)
- TEAE Upper respiratory tract infection, Grade ≥ 3 ([4]; Dose Escalation (n = 35)): 0 (0.0) No. (%)
- TEAE Urinary tract infection, Any Grade ([4]; Dose Escalation (n = 35)): 4 (11.4) No. (%)
- TEAE Urinary tract infection, Grade ≥ 3 ([4]; Dose Escalation (n = 35)): 0 (0.0) No. (%)
- TEAE γ-Glutamyl transferase increase, Any Grade ([4]; Dose Escalation (n = 35)): 6 (17.1) No. (%)
- TEAE γ-Glutamyl transferase increase, Grade ≥ 3 ([4]; Dose Escalation (n = 35)): 4 (11.4) No. (%)
- TEAE Abdominal pain, upper, Any Grade [4, 9]: 8 (8.3) No. (%)
- TEAE Abdominal pain, upper, Grade ≥ 3 [4, 9]: 2 (2.1) No. (%)
- TEAE Gastroesophageal reflux disease, Any Grade [4, 9]: 4 (4.2) No. (%)
- TEAE Gastroesophageal reflux disease, Grade ≥ 3 [4, 9]: 0 (0.0) No. (%)
- TEAE Musculoskeletal chest pain, Any Grade [4, 9]: 7 (7.3) No. (%)
- TEAE Musculoskeletal chest pain, Grade ≥ 3 [4, 9]: 0 (0.0) No. (%)
- TEAE Palmoplantar erythrodysesthesia syndrome, Any Grade [4, 9]: 20 (20.8) No. (%)
- TEAE Palmoplantar erythrodysesthesia syndrome, Grade ≥ 3 [4, 9]: 1 (1.0) No. (%)
- TEAE Upper respiratory tract infection, Any Grade [4, 9]: 5 (5.2) No. (%)
- TEAE Upper respiratory tract infection, Grade ≥ 3 [4, 9]: 0 (0.0) No. (%)
- TEAE Urinary tract infection, Any Grade [4, 9]: 10 (10.4) No. (%)
- TEAE Urinary tract infection, Grade ≥ 3 [4, 9]: 1 (1.0) No. (%)
- TEAE γ-Glutamyl transferase increase, Any Grade [4, 9]: 4 (4.2) No. (%)
- TEAE γ-Glutamyl transferase increase, Grade ≥ 3 [4, 9]: 4 (4.2) No. (%)
- Time to occurrence of dose-limiting thrombocytopenia ([4]; after initial dosing, dose escalation): 2-3 weeks
- Patients who experienced reversible DLTs ([4]; among patients eligible for DLT assessment (n = 31), dose escalation): 6 patients
- DLT: grade 3 increased ALT ([4]; dose escalation): 1 n
- DLT: grade 4 thrombocytopenia ([4]; dose escalation): 5 n
- Grade ≥ 3 treatment-related TEAE fatigue ([4]; dose escalation): 11.4%
- Grade ≥ 3 treatment-related TEAE hypertension ([4]; dose escalation): 11.4%
- Grade ≥ 3 treatment-related TEAE thrombocytopenia ([4]; dose escalation): 14.3%
- Patients with TEAEs that led to discontinuation ([4]; dose escalation (n = 35), five patients): 14.3%
- Patients with grade ≥ 3 TEAEs (including DLTs) ([4]; dose escalation, 26 patients): 74.3%
- Share of patients reporting grade ≥ 3 TEAEs ([4]; dose escalation, 40, 50, and 60 mg/d cohorts): 61.5%
- Share of patients reporting grade ≥ 3 TEAEs ([4]; dose escalation, lower-dose cohorts): 38.5%
- Dose-limiting thrombocytopenia that occurred at 40 and 60 mg/d ([4]; dose escalation, n = 2 each (eighty percent)): 4 of 5
- Maximum tolerated dose (MTD) ([4]; dose escalation, once-daily oral dosing): 40 mg/day
- Grade ≥ 3 treatment-related AE fatigue ([4]; dose expansion): 7.3%
- Grade ≥ 3 treatment-related AE hypertension ([4]; dose expansion): 8.3%
- Patients with TEAEs that led to discontinuation ([4]; dose expansion (n = 96), 19 patients): 19.8%
- Patients with serious TEAEs ([4]; dose expansion (n = 96), 56 patients): 58.3%
- Patients with grade ≥ 3 TEAEs ([4]; dose expansion (n = 96), 68 patients): 70.8%
- Patients with AEs that led to a dose adjustment ([4]; dose expansion, fifty patients): 52%
- Patients with TEAEs that led to death (considered unrelated to treatment) ([4]; dose expansion, four patients, 6 TEAEs): 4.2%
- Cutaneous SCC or keratoacanthoma ([4]; during the entire study): not reported
- DLTs that occurred at doses ≥ 40 mg/d ([4]; of 6 patients with DLTs, dose escalation): 5 patients
- Time to platelet count recovery ([4]; platelet transfusion or prednisolone and withholding of lifirafenib): 6 to 20 days
- IC50s relative to that for B-RAF^V600E [5]: ≤ 10 fold
- Patients with duration of treatment > 1 year ([6]; B-RAF mutations): 10 n
- DCR ([6]; B-RAF^V600–mutated thyroid cancer (3 patients)): 100%
- ORR ([6]; B-RAF^V600–mutated thyroid cancer, one of 3 patients confirmed PR): 33.3%
- Best overall response (confirmed): CR [6, 10]: 1 (1.9) No. (%)
- Best overall response (confirmed): NE/missing [6, 10]: 9 (17.0) No. (%)
- Best overall response (confirmed): PD [6, 10]: 8 (15.1) No. (%)
- Best overall response (confirmed): SD [6, 10]: 27 (50.9%) No. (%) and 27 (50.9) No. (%)
- Disease control rate (CR + PR + SD) [6, 10]: 36 (67.9) No. (%)
- Objective response rate (CR + PR) [6, 10]: 9 (17.0) No. (%)
- Patients with confirmed PR ([6]; B-RAF–mutated thyroid cancer/PTC): 2 n
- Patients with confirmed PR ([6]; human, in vivo): 1 n
- Patients with high FDG uptake [7, 11]: 15 patients
- Patients with low FDG uptake [7, 11]: 1 patient
- Patients with moderate FDG uptake [7, 11]: 10 patients
- Patients with no FDG uptake [7, 11]: 1 patient
- Patients who changed from high to low FDG uptake [7, 12]: 2.9%
- Patients who changed from low to no FDG uptake [7, 12]: 2.9%
- Patients who changed from high to moderate FDG uptake ([7]; cycle 2, day 1 vs baseline, 7 patients): 20.6%
- Patients with partial metabolic reduction per EORTC criteria ([7]; dose escalation): 11 patients
- Patients with complete metabolic reduction ([7]; dose escalation, B-RAF mutation, 40 mg/d): 1 patient
- Patients with partial/complete metabolic reductions by FDG-PET-CT scan ([7]; dose escalation, of 34 patients): 12 patients
- Patients with partial/complete metabolic reduction who received ≥ 30 mg/d ([7]; of 12 patients with metabolic reductions): 11 patients

Compound: CCCS(=O)(=O)Nc1ccc(F)c(C(=O)c2c[nH]c3ncc(-c4ccc(Cl)cc4)cc23)c1F [vemurafenib]
- ORR (B-RAF–mutated melanoma): 48%
